Measurements collected from several papers.
Lines come from different studies, so protocols differ.
Effect on: cell growth or viability

COC(=O)/C=C/C=C/c1ccc2c(c1)OCO2
IC50 (COR-L23; SRB): 95.6 µM

Cc1[nH]c(/C=C2\C(=O)Nc3ccc(S(=O)(=O)N(C)c4cccc(Cl)c4)cc32)c(C)c1C(=O)N1CCN(C)CC1
IC50 (Rh41; 72 h): 1.84 µM

O=C(Nc1cccc(C(=O)Nc2ccc3[nH]ncc3c2)c1)Nc1ccccc1Cl
IC50 (KM12; ATP luminescence; 72 h): > 50 µM

COc1ccc2c(c1)/C(=N/NC(=O)c1cc3ccccc3[nH]1)C(=O)N2
IC50 (ZR75): 17.9 µM

O=C(Nc1ccc2[nH]ncc2c1)c1cccc(NC(=S)Nc2ccc(F)cc2F)c1
IC50 (KM12; ATP luminescence; 72 h): 30.6 µM

CN1C(=O)/C(=N\NC(=O)c2cc3ccccc3[nH]2)c2cc(Br)ccc21
IC50 (ZR75): 1.01 µM

CCCCC/C=C/C(=O)CCc1ccc(O)c(OC)c1
IC50 (COR-L23; SRB): 16.2 µM

CCC(C(=O)COc1c(F)c(F)cc(F)c1F)n1cc([C@](C)(CC(C)C)NCc2ccc3ncccc3c2)nn1 (stereo partly shown)
IC50 (BESM; 72 h): > 10 µM

Cc1[nH]c2ccccc2c1CCNCc1ccc(/C=C/C(=O)NO)cc1
IC50 (A2780C/P; crystal violet; 48 h): 0.0088 µM

FC(F)(F)c1ccc(C(c2c[nH]c3ccccc23)c2c[nH]c3ccccc23)cc1
IC50 (PPC-1; ATP luminescence; 22 h): 17.6 µM

O=C1Nc2ccc(F)cc2/C1=N/NC(=O)c1cc2ccccc2[nH]1
IC50 (ZR75): > 30 µM

CCCCC(C(=O)COc1c(F)c(F)cc(F)c1F)n1cc([C@@](C)(NCc2ccc3ncccc3c2)C(C)C)nn1 (stereo partly shown)
IC50 (BESM; 72 h): > 10 µM

CN1C(=O)/C(=N\NC(=O)c2cc3ccccc3[nH]2)c2ccccc21
IC50 (ZR75): 1.53 µM

CCCCC[C@H](O)CC(=O)CCc1ccc(O)c(OC)c1
IC50 (COR-L23; SRB): 199 µM

CC(C)C(=O)Nc1ccc([N+](=O)[O-])c(C(F)(F)F)c1
IC50 (Hep3B; CCK-8; 48 h): > 50 µM

[Fe+2].c1cc[cH-]c1.c1cc[cH-]c1
IC50 (BL2; MTT; 48 h): > 100 µM

O=C1NCCc2[nH]c(-c3ccncc3)cc21
IC50 (SR): 0.286 µM

COc1cc2c(Oc3ccc(NC(=O)C4(C(=O)Nc5ccc(F)cc5)CC4)cc3F)ccnc2cc1OCCCN1CCOCC1
IC50 (Rh41; 72 h): 0.59 µM

CC(C)C[C@H](NC(=O)[C@H](Cc1ccccc1)NC(=O)c1cnccn1)B(O)O
IC50 (CAKI-2; ATP luminescence): 0.024 µM

O=C(Nc1cccc(C(=O)Nc2ccc3[nH]ncc3c2)c1)Nc1ccccc1C(F)(F)F
IC50 (KM12; ATP luminescence; 72 h): 43.7 µM

COc1ccc2c(c1)/C(=N/NC(=O)c1cc3ccccc3[nH]1)C(=O)N2C
IC50 (ZR75): 1.48 µM

O=C(Nc1ccc(C(F)(F)F)cc1)Nc1cccc(C(=O)Nc2ccc3[nH]nc(-c4ccccc4)c3c2)c1
IC50 (KM12; ATP luminescence; 72 h): > 50 µM

COc1cc(N2CCC(N3CCN(C)CC3)CC2)ccc1Nc1ncc(Cl)c(Nc2ccccc2S(=O)(=O)C(C)C)n1
IC50 (Rh41; 72 h): 0.07 µM

O=C(Nc1cccc(Cl)c1)Nc1cccc(C(=O)Nc2ccc3[nH]ncc3c2)c1
IC50 (KM12; ATP luminescence; 72 h): > 50 µM

C[C@H]1O[C@@H](n2cc(F)c(=O)[nH]c2=O)[C@H](O)[C@@H]1O
IC50 (Hep3B; CCK-8; 48 h): 13.2 µM

O=C(Nc1ccc2[nH]ncc2c1)c1cccc(NC(=S)Nc2cc(C(F)(F)F)cc(C(F)(F)F)c2)c1
IC50 (KM12; ATP luminescence; 72 h): 19.6 µM

CCC(C(=O)COc1c(F)c(F)cc(F)c1F)n1cc([C@@](C)(NCc2ccc3ncccc3c2)C(C)C)nn1 (stereo partly shown)
IC50 (BESM; 72 h): > 10 µM

O=C(Nc1ccc(Br)cc1)Nc1cccc(C(=O)Nc2ccc3[nH]ncc3c2)c1
IC50 (KM12; ATP luminescence; 72 h): > 50 µM

COc1cc(Nc2nccc(-c3cnn4nc(OC)ccc34)n2)cc(C(F)(F)F)c1
IC50 (CAKI-2; ATP luminescence): 0.2 µM

O=C(Nc1ccc(I)cc1)Nc1cccc(C(=O)Nc2ccc3[nH]ncc3c2)c1
IC50 (KM12; ATP luminescence; 72 h): > 50 µM

CC1=CC(C)(C)N(Cc2ccccc2)c2ccc(O)cc21
IC50 (Hep3B; MTT; 72 h): 5.2 µM
